# Data from ChEMBL document CHEMBL4689842, “EUbOPEN Chemogenomics Library wave 1” (2021).
# Where “and” joins values, the source holds several entries; their conditions need not be identical. Equal values may be shown once.
# What was measured:
# Assay type in all cases: toxicity, cell-based
# [1] = test system: U2OS; assay: Multiplex assay against U2OS; conditions: human, 48 h, 10 µM, compound concentration 10 uM
# Summary of the method: (§1)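 On a CQ1 microscope at 37°C and 5% CO2, live cells were imaged after compound addition. They had been stained at seeding with Hoechst33342, BioTracker Green Microtubule Cytoskeleton Dye, MitoTracker Red and Annexin V Alexa Fluor 680. CellPathfinder machine-learning gating assigned cells to Hoechst high-intensity objects or normal cells, normal cells to healthy, pyknosed or fragmented nuclei, and pyknosed cells to mitotic or apoptotic. Tubulin, mitochondrial-mass and membrane-permeability phenotypes are per cents of healthy-nucleus cells.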
# [2] = test system: Fibroblast; assay: Multiplex assay against human fibroblast; conditions: 10 µM, compound concentration 10 uM; summary of the method: as §1
# [3] = test system: U2OS; assay: Incucyte cell viability with U2OS; conditions: human, 10 µM, compound concentration 10 uM; further: filed as whole numbers so only -1 and 0 and 1 occur
structure (smiles),measurement,setting,value
CN1CCN(C(=O)C(C)(C)c2ccc(C(=O)Nc3cn4cc(-c5ccncc5)ccc4n3)cc2)CC1 [T3-CLK],Population Apoptotic (%),[1]; replicate 1,73%
same,Population Fragmented Nuclei (%),[1]; replicate 1,34%
same,Population Healthy Nuclei (%),[1]; replicate 1,15%
same,Population Hoechst High Intensity Objects (%),[1]; replicate 1,16%
same,Population Membrane Permeable-Phenotype (%),[1]; replicate 1,56%
same,Population Mitochondria Different-Phenotype (%),[1]; replicate 1,87%
same,Population Mitotic Cells (%),[1]; replicate 1,26%
same,Population Normal (%),[1]; replicate 1,83%
same,Population Pyknosed Nuclei (%),[1]; replicate 1,50%
same,Population Tubulin-Different-Phenotype (%),[1]; replicate 1,100%
same,Total Cell Count,[1]; replicate 1,145
same,Population Apoptotic (%),[1]; replicate 2,61%
same,Population Fragmented Nuclei (%),[1]; replicate 2,28%
same,Population Healthy Nuclei (%),[1]; replicate 2,36%
same,Population Hoechst High Intensity Objects (%),[1]; replicate 2,23%
same,Population Membrane Permeable-Phenotype (%),[1]; replicate 2,63%
same,Population Mitochondria Different-Phenotype (%),[1]; replicate 2,81%
same,Population Mitotic Cells (%),[1]; replicate 2,38%
same,Population Normal (%),[1]; replicate 2,76%
same,Population Pyknosed Nuclei (%),[1]; replicate 2,35%
same,Population Tubulin-Different-Phenotype (%),[1]; replicate 2,90%
same,Total Cell Count,[1]; replicate 2,57
same,Population Apoptotic (%),"[2]; 12 h, replicate 1",65% and 61% and 86%
same,Population Fragmented Nuclei (%),"[2]; 12 h, replicate 1",35% and 22%
same,Population Healthy Nuclei (%),"[2]; 12 h, replicate 1",48% and 50% and 64%
same,Population Hoechst High Intensity Objects (%),"[2]; 12 h, replicate 1",12% and 17%
same,Population Mitochondria Different-Phenotype (%),"[2]; 12 h, replicate 1",6%
same,Population Mitotic Cells (%),"[2]; 12 h, replicate 1",35% and 38% and 13%
same,Population Normal (%),"[2]; 12 h, replicate 1",87% and 82%
same,Population Pyknosed Nuclei (%),"[2]; 12 h, replicate 1",15% and 14% and 13%
same,Total Cell Count,"[2]; 12 h, replicate 1",145 and 330 and 306
same,Population Membrane Permeable-Phenotype (%),"[2]; 12 h, replicate 2",31% and 20% and 21%
same,Population Normal (%),"[2]; 12 h, replicate 2",73% and 49% and 92%
same,Population Pyknosed Nuclei (%),"[2]; 12 h, replicate 2",6% and 9% and 11%
same,Population Tubulin-Different-Phenotype (%),"[2]; 12 h, replicate 2",44% and 60% and 94%
same,Total Cell Count,"[2]; 12 h, replicate 2",87 and 63 and 57
same,Population Apoptotic (%),"[2]; 24 h, replicate 1",69% and 55% and 80%
same,Population Fragmented Nuclei (%),"[2]; 24 h, replicate 1",37% and 35% and 18%
same,Population Healthy Nuclei (%),"[2]; 24 h, replicate 1",48% and 45% and 67%
same,Population Hoechst High Intensity Objects (%),"[2]; 24 h, replicate 1",18% and 11% and 13%
same,Population Mitotic Cells (%),"[2]; 24 h, replicate 1",30% and 44% and 20%
same,Population Normal (%),"[2]; 24 h, replicate 1",81% and 88% and 86%
same,Population Pyknosed Nuclei (%),"[2]; 24 h, replicate 1",13% and 19%
same,Total Cell Count,"[2]; 24 h, replicate 1",335 and 161 and 296
same,Population Membrane Permeable-Phenotype (%),"[2]; 24 h, replicate 2",33% and 17%
same,Population Normal (%),"[2]; 24 h, replicate 2",58% and 90% and 61%
same,Population Pyknosed Nuclei (%),"[2]; 24 h, replicate 2",9% and 11% and 6%
same,Population Tubulin-Different-Phenotype (%),"[2]; 24 h, replicate 2",33% and 88% and 50%
same,Total Cell Count,"[2]; 24 h, replicate 2",53 and 57 and 76
same,Population Apoptotic (%),"[2]; 48 h, replicate 1",52%
same,Population Fragmented Nuclei (%),"[2]; 48 h, replicate 1",52%
same,Population Healthy Nuclei (%),"[2]; 48 h, replicate 1",32%
same,Population Hoechst High Intensity Objects (%),"[2]; 48 h, replicate 1",17%
same,Population Membrane Permeable-Phenotype (%),"[2]; 48 h, replicate 1",32%
same,Population Mitochondria Different-Phenotype (%),"[2]; 48 h, replicate 1",20%
same,Population Mitotic Cells (%),"[2]; 48 h, replicate 1",47%
same,Population Normal (%),"[2]; 48 h, replicate 1",82%
same,Population Pyknosed Nuclei (%),"[2]; 48 h, replicate 1",15%
same,Population Tubulin-Different-Phenotype (%),"[2]; 48 h, replicate 1",76%
same,Total Cell Count,"[2]; 48 h, replicate 1",162
same,Population Apoptotic (%),"[2]; 48 h, replicate 2",63%
same,Population Fragmented Nuclei (%),"[2]; 48 h, replicate 2",38%
same,Population Healthy Nuclei (%),"[2]; 48 h, replicate 2",49%
same,Population Hoechst High Intensity Objects (%),"[2]; 48 h, replicate 2",6%
same,Population Membrane Permeable-Phenotype (%),"[2]; 48 h, replicate 2",47%
same,Population Mitochondria Different-Phenotype (%),"[2]; 48 h, replicate 2",15%
same,Population Mitotic Cells (%),"[2]; 48 h, replicate 2",36%
same,Population Normal (%),"[2]; 48 h, replicate 2",93%
same,Population Pyknosed Nuclei (%),"[2]; 48 h, replicate 2",12%
same,Population Tubulin-Different-Phenotype (%),"[2]; 48 h, replicate 2",65%
same,Total Cell Count,"[2]; 48 h, replicate 2",95
same,Growth Rate,"[3]; 0 h, replicate number 2, timepoint 0 hours",0
same,Growth Rate,"[3]; 6 h, replicate number 1, timepoint 6 hours",1
same,Growth Rate,"[3]; 12 h, replicate number 1, timepoint 12 hours",0
same,Growth Rate,"[3]; 12 h, replicate number 2, timepoint 12 hours",1
same,Growth Rate,"[3]; 18 h, replicate number 1, timepoint 18 hours",0
same,Growth Rate,"[3]; 18 h, replicate number 2, timepoint 18 hours",1
same,Growth Rate,"[3]; 24 h, replicate number 1, timepoint 24 hours",0
same,Growth Rate,"[3]; 24 h, replicate number 2, timepoint 24 hours",1
